GRK2 aptamer HTS – human GRK2 inhibition via aptamer displacement; P25098; bead flow cytometry, FAM-aptamer displacement from GRK2; inhibition of aptamer binding, % at 10 µM; 0.59% of 330,000 active; AID 488847;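 active means inhibition of aptamer binding above 40%, roughly 3 SD of noise, on plates passing a quality check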;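 further: median bead fluorescence of bound FAM aptamer so fluorescent compounds give negative values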
SUMO1-SIM PPI – modulators of human SUMO1-mediated protein-protein interactions | P63165 | SUMO1 binding to a labelled peptide, TR-FRET, 1 h | inhibition, % at 20 µM | 0.33% of 360,000 active | AID 602429; in the data active means inhibition above about 37%
Target sequence (P63165 whole entry, looked up): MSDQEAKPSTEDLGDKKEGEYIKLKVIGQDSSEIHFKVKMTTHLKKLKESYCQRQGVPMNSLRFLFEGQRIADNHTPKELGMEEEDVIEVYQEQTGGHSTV
STEP block – inhibitors of human striatal-enriched phosphatase STEP; P54829; recombinant STEP, OMFP fluorogenic substrate, fluorescence; inhibition, % at 20 µM; 0.25% of 360,000 active;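 active means inhibition at 20 µM, scaled per plate between control wells, above about 37%, limit read from the data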;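 further: 0% = DMSO with enzyme and substrate and 100% = substrate only without enzyme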
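Material: STEP (striatal-enriched tyrosine phosphatase) enzyme, cell-free; Compound dosing: 20 µM single dose in 1% DMSO; Technique: fluorescence read at 480 nm ex / 540 nm em; Times: reaction 20 min, ambient temperature; Medium: 50 mM Bis-Tris pH 6.0 with 2.5 mM DTT and 0.005% Tween 20; Also added: OMFP at 25 µM.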
DNMT1 inh – inhibitors of human DNMT1; P26358; DNMT1 molecular beacon, Hinp1I cleavage, fluorescence; inhibition (reported as % activation of signal), % at 10 µM; 0.83% of 360,000 active; AID 588458; in the data active means inhibition above about 50%
Scp-1 inhibitor – Scp-1 (human) phosphatase inhibition | Q9GZU7 | Recombinant Scp1, phosphopeptide, malachite green phosphate absorbance | inhibition, % at 20 µM | 0.88% of 340,000 active;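 active means inhibition above about 50% at 20 µM, limit read from the data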;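 further: plate controls were DMSO wells with enzyme for no effect and wells lacking enzyme for full effect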
Target sequence (Q9GZU7 76-261 limits assumed): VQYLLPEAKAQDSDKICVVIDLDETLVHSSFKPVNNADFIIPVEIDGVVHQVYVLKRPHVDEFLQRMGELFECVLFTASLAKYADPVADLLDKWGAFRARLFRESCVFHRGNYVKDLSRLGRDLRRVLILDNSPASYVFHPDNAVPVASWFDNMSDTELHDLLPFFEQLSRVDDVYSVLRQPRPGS
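assay system = SCP-1 phosphatase catalytic domain, residues 76-261 | buffer or medium = 50 mM Tris acetate pH 5.5, 0.005% Tween-20, 10 mM MgCl2 | incubation = enzyme reaction 45 min at room temperature, colour 5 min, stabilisation 30 min | signal = Phosphate-binding colour reagent, absorbance read at 630 nm | measure = % inhibition at 20 µM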
LMPTP block – blocks human LMPTP phosphatase. P24666. recombinant LMPTP-A, OMFP fluorogenic substrate, fluorescence intensity. inhibition, % at 20 µM. 0.22% of 360,000 active. AID 651560;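 active means compounds that cut the enzyme signal by at least half of the control window in the single-dose screen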;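 further: plate controls were DMSO wells with enzyme plus substrate for no effect and substrate without enzyme for full effect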
Target sequence (P24666 whole entry, looked up): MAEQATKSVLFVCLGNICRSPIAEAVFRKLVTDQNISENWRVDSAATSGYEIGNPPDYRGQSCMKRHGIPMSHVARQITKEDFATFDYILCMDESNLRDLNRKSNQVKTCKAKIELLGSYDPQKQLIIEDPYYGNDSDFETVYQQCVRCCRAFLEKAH
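Buffer or medium: Bis-Tris pH 6.0, DTT, detergent; Assay system: LMPTP-A enzyme; Quantity: 0.625 nM enzyme; Detection: endpoint fluorescence intensity; Times: 50 min dark incubation at room temperature; Controls: substrate-only low control, DMSO enzyme-plus-substrate high control; Doses: single 20 µM dose; Read-out: percent inhibition versus substrate-only and uninhibited controls; Reagent: 400 µM OMFP.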
GRK2 CP1 – confirmation of human GRK2 inhibitors displacing RNA aptamer | aptamer displacement, % at 10 µM | AID 504451 | bead-bound GRK2, FAM-aptamer displacement, flow cytometry | shares compounds with GRK2 aptamer HTS | 4% of 2,000 active;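 active means aptamer displacement above 40%, near three times the noise of non-fluorescent compounds, on plates passing quality checks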;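 further: negative values mostly reflect intrinsic compound fluorescence rather than true enhancement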
Aptamer quench 1 – fluorescent aptamer quenching in GRK2 counter-screen dose response; fluorescence change (kMESF span), kMESF (test concentration not listed); AID 504521; Fluorescent RNA aptamer beads, flow cytometry; active compounds read high; 110 tested, under 10 active; shares compounds with GRK2 aptamer HTS;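 active means compounds whose bead fluorescence drops by more than 37 kMESF across the dose range, marking them as dye quenchers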
FAM quench CP1 – counter-screen for GRK2 aptamer inhibitors: fluorescent aptamer quenchers. AID 504580. fluorescence response (% of DMSO), % at 10 µM. 2,000 tested, under 10 active. shares compounds with GRK2 aptamer HTS. Carboxyfluorescein RNA aptamer on beads, flow cytometry quenching; active compounds read low;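 active means compounds that quench the bead-bound fluorescent RNA probe, cutting fluorescence to under half of the solvent control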;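 further: counterscreen run without GRK2 so only probe quenching by compound is measured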
GRK2 CP2 – human GRK2 inhibition confirmation, cherry pick 2; shares compounds with GRK2 aptamer HTS; bead-bound GRK2, FAM-aptamer displacement, flow cytometry; inhibition of aptamer binding, % at 10 µM; 360 tested, under 10 active; AID 504782;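 active means inhibition of aptamer binding above 40%, about triple the noise seen with nonglowing compounds, on plates passing quality control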;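 further: negative values mostly come from compounds that fluoresce themselves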
Aptamer quench3 – aptamer fluorescence quenching in GRK2 counter-screen dose response; shares compounds with GRK2 aptamer HTS; change in fluorescence (kMESF span), kMESF (no concentration beside the values); AID 504819; Streptavidin beads, FAM-RNA aptamer fluorescence quenching, flow cytometry; 25 tested, under 10 active;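 active means compounds quenching the bead-bound labeled aptamer, with fluorescence dropping by more than 37 kMESF over the dose range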
FAM quench SP – quenches fluorescent RNA aptamer, GRK2 hit artifact; shares compounds with GRK2 aptamer HTS; carboxyfluorescein RNA aptamer beads, flow cytometry quenching; active compounds read low; fluorescence response vs DMSO, % at 10 µM; 360 tested, under 10 active; AID 588494;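 active means response vs DMSO under 50%, meaning signal dropped by over half, treated as fluorescence quencher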;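 further: labelled aptamer on streptavidin beads without GRK2 as a quench counter-screen; 100% = bead fluorescence of DMSO wells and lower means quenching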
Scp1 confirm – Scp-1 (human) inhibition, single-dose confirmed; shares compounds with Scp-1 inhibitor; recombinant SCP-1 catalytic domain, phosphate release, malachite green absorbance; inhibition, % at 20 µM; 61% of 2,500 active;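 active means inhibition of at least 30% at 20 µM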;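 further: plate controls were DMSO with enzyme for no effect and buffer wells lacking enzyme for full effect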
MG interference – counter-screen for Scp-1 inhibitors: colorimetric interference. shares compounds with Scp-1 inhibitor. Colorimetric interference counterscreen, malachite green absorbance 630 nm. apparent inhibition (interference), % at 20 µM. 2,500 tested, under 10 active;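 active means inhibition of at least 30% at 20 µM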;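 further: compounds added after enzyme reaction finished so only phosphate colour detection is probed; plate controls were DMSO wells with completed Scp-1 reaction for no effect and substrate wells lacking enzyme for full effect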
Scp-1 Tm shift – Scp-1 (human) binding by thermal shift. shares compounds with Scp-1 inhibitor. Recombinant SCP1, Sypro Orange thermal shift Tm. thermal shift relative to vanadate control, % at 40 µM. 25% of 1,500 active. AID 540329;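 active means substances whose mean melting-temperature shift, as a percentage of the reference inhibitor's shift, reaches about 5.3%, limit read from the data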;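 further: 0% = Tm of DMSO wells and 100% = Tm with sodium orthovanadate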
Beacon interf DR – shows spectral interference in the DNMT1 beacon assay; shares compounds with DNMT1 inh; molecular beacon fluorescence, spectral interference counter-screen; IC50, µM; 200 tested, under 10 active
DNMT1 confirm – DNMT1 inhibition confirmation, single concentration; shares compounds with DNMT1 inh; DNMT1 molecular beacon HinP1I cleavage, fluorescence; inhibition, % at 10 µM; 8% of 2,300 active; AID 602385;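 active means average inhibition of at least 30% in the single-concentration confirmation test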
Beacon interf – shows spectral interference in the DNMT1 beacon assay; shares compounds with DNMT1 inh; DNMT1 molecular beacon spectral interference counterscreen, fluorescence 485/520; activation (fluorescence interference), % at 10 µM; 1% of 2,300 active; AID 602387;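 active means activation of at least 30% at 10 µM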;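 further: DNMT1 catalytic domain with a HinP1I cleavage step and a FAM/dabcyl DNA beacon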
STEP inh conf – STEP (human) phosphatase inhibition, single concentration confirmation; shares compounds with STEP block; 32% of 520 active; recombinant STEP, OMFP fluorogenic substrate, fluorescence; AID 623866; inhibition, % at 20 µM;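 further: 0% = enzyme with substrate plus DMSO and 100% = substrate without enzyme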
An asterisk follows results filed as active; x = no result given. This is a sample that favours compounds with a hit; in the whole collection about 2.1% have one here. Unless noted, how the calls were made is not given here.

SMILES | GRK2 aptamer HTS | SUMO1-SIM PPI | STEP block | DNMT1 inh | Scp-1 inhibitor | LMPTP block | GRK2 CP1 | FAM quench CP1 | DNMT1 confirm | Beacon interf | STEP inh conf | others
CN(C)c1cc(Nc2ccc(O)cc2)c([N+](=O)[O-])c2nonc12 | 1.0 | -28.4 | -0.1 | 25.0 | -7.4 | -0.5 | x | x | x | x | x
O=C(Nc1cccc(-c2nc3ncccc3o2)c1)c1sc2cc(Cl)ccc2c1Cl | 75.0* | 4.1 | 89.9* | 16.1 | 94.9* | 50.6* | -0.7 | 104.8 | x | x | -0.4 | Scp1 confirm=57.1*;MG interference=-12.3;Scp-1 Tm shift=-12.5
C=CCn1c(N/N=C/c2ccc(O)cc2)nc2ccccc2c1=O | 1.0 | -5.5 | -0.7 | -6.9 | 3.5 | 1.4 | x | x | x | x | x
c1ccc(C[n+]2cccc(-c3ccccc3)c2)cc1 | 0.0 | 3.0 | -0.4 | 7.4 | -7.3 | 0.9 | x | x | x | x | x
Cc1cccc2c(C(=O)n3cccn3)cc(-c3ccccc3Cl)nc12 | 3.0 | 0.4 | 2.2 | 4.5 | -7.1 | 0.3 | -0.5 | 98.1 | x | x | x
O=C1CC(=O)Nc2cc(S(=O)(=O)Nc3cccc(C(F)(F)F)c3)ccc2N1 | 5.0 | 6.7 | -2.4 | 5.6 | -4.7 | -0.8 | x | x | x | x | x | Scp1 confirm=-4.7;MG interference=-7.3
CCCN(C(=O)c1cccc(-n2cccc2)c1)c1c(N)n(Cc2ccccc2)c(=O)[nH]c1=O | 36.0 | 21.0 | 3.5 | 80.9* | 74.5* | 15.2 | 14.0 | 102.0 | 12.1 | -0.4 | x | Aptamer quench 1=37.1*;Scp1 confirm=65.7*;MG interference=-8.7;Scp-1 Tm shift=-17.0
Cn1c(=O)c(=O)n(C)c2cc(S(=O)(=O)N3CCCC3C(=O)NCc3cccnc3)ccc21 (centres undefined) | 0.0 | 5.3 | 1.9 | 2.0 | -9.0 | -1.0 | x | x | x | x | x | Scp1 confirm=-6.8;MG interference=-6.0
COc1ccc(OC)c(N2C(=O)[C@@H]3C(c4ccccc4Cl)=NO[C@@H]3C2=O)c1 | 70.0* | 13.1 | 55.1* | 114.5* | 47.6 | 27.2 | 97.6* | 95.9 | 60.5* | 2.0 | 79.7* | Aptamer quench 1=2.4;Beacon interf DR=>99
O=C(CCS(=O)(=O)c1ccc(Br)cc1)NCc1ccc(F)cc1 | 87.0* | 33.3 | 40.2* | 50.8* | 81.5* | 2.0 | x | x | 0.2 | 2.7 | 25.3 | GRK2 CP2=53.6*;Aptamer quench3=0.5;FAM quench SP=102.0;Scp1 confirm=41.2*;MG interference=-11.5;Scp-1 Tm shift=-12.6
CCOC(=O)c1ccc(S(=O)(=O)NNC(=O)COc2cccc(C)c2)cc1 | 0.0 | -1.9 | -0.7 | 0.7 | -4.8 | -2.0 | x | x | x | x | x
O=C(NCCN1CCNC1=O)C1CCC(=O)N(CCc2ccccc2)C1 (centres undefined) | 0.0 | -0.2 | -0.3 | 0.9 | -7.8 | 1.0 | x | x | x | x | x | Scp1 confirm=-16.0;MG interference=-12.0

Screening results (PubChem BioAssay)
